Measured values taken from ChEMBL document CHEMBL1138512, “A class of 2,4-bisanilinopyrimidine Aurora A inhibitors with unusually high selectivity against Aurora B” (J Med Chem, 2009).

Assays:
[1] = biological target: T1, Aurora kinase A (Homo sapiens, UniProt O14965); assay: Inhibition of N-terminal flag-tagged Aurora A expressed in Escherichia coli BL21-DE3 by ELISA
T1 sequence (O14965 whole entry): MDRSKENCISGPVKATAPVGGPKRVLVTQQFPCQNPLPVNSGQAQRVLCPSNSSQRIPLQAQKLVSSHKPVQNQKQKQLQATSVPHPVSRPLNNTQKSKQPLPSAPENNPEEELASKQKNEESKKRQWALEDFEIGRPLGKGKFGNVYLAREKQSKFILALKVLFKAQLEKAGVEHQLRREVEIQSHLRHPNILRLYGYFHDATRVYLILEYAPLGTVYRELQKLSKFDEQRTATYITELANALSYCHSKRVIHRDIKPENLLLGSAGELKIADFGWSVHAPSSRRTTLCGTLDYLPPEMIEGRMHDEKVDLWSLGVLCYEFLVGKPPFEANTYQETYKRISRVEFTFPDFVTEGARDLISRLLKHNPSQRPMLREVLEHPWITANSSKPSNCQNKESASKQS

[2] = system: HCT-116; assay: Antiproliferative activity against human HCT116 cells after 4 days by celltiter assay; assay type: functional, cell-based; conditions: HCT-116, 96 h
[3] = system: HT-29; assay: Antiproliferative activity against human HT-29 cells after 4 days by celltiter assay; assay type: functional, cell-based; conditions: HT-29, 96 h
[4] = biological target: T2, Aurora kinase B (Homo sapiens, UniProt Q96GD4); assay: Inhibition of Aurora B in human HT29 cells assessed as complete loss of phospho-histone H3 staining by immunofluorescence assay; assay type: cell-based, HT-29
T2 sequence (Q96GD4 whole entry): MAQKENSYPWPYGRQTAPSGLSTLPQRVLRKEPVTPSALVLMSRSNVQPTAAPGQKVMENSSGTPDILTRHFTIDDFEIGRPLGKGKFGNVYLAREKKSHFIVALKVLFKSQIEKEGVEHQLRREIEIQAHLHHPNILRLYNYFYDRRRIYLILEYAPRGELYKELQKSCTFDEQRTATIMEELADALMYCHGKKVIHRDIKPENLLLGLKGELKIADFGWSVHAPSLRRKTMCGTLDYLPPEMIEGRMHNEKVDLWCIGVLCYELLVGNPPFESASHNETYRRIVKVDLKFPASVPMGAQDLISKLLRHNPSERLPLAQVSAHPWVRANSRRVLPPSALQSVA
Outline: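 Immunofluorescence for phospho-S10 histone H3 in HCT116 or HT29 cells, scored visually. Value taken as the lowest inhibitor concentration giving complete loss of staining, so it lies above the IC50. Units µM.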

[5] = biological target: T2, Aurora kinase B; assay: Inhibition of Aurora B in human HCT116 cells assessed as complete loss of phospho-histone H3 staining by immunofluorescence assay
[6] = biological target: T2, Aurora kinase B; assay: Inhibition of N-terminal flag-tagged Aurora B expressed in Escherichia coli BL21-DE3 by ELISA
[7] = biological target: Tyrosine-protein kinase ABL2 (Mus musculus) (UniProt Q4JIM5); assay: Inhibition of mouse ARG at 1 uM assessed as residual enzyme activity
[8] = biological target: Proto-oncogene tyrosine-protein kinase Src (Homo sapiens) (UniProt P12931); assay: Inhibition of human c-SRC at 1 uM assessed as residual enzyme activity
Sequence of Proto-oncogene tyrosine-protein kinase Src (Homo sapiens) (P12931 2-536 limits assumed): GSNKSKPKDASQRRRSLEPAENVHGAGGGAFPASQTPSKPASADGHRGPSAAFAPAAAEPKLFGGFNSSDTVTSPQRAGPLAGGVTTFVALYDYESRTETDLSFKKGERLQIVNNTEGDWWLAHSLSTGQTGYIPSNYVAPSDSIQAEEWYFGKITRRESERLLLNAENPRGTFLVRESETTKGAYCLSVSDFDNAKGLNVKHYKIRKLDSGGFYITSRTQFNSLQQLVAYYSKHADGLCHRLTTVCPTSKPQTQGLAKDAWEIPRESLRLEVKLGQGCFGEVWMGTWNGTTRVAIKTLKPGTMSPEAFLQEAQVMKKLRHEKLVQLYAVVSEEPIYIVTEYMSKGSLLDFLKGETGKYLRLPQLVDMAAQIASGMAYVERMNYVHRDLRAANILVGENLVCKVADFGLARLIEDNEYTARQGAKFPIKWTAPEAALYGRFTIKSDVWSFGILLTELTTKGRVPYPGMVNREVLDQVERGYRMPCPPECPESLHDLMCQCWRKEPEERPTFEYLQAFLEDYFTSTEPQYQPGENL

[9] = biological target: T1, Aurora kinase A; assay: Inhibition of Aurora A in human HCT116 cells assessed as complete loss of phospho-Aurora A staining in centrosomes by immunofluorescence assay; assay type: cell-based, HCT-116
[10] = biological target: Tyrosine-protein kinase ABL1 (Mus musculus) (UniProt P00520); assay: Inhibition of mouse ABL at 1 uM assessed as residual enzyme activity
Sequence of Tyrosine-protein kinase ABL1 (Mus musculus) (P00520 whole entry): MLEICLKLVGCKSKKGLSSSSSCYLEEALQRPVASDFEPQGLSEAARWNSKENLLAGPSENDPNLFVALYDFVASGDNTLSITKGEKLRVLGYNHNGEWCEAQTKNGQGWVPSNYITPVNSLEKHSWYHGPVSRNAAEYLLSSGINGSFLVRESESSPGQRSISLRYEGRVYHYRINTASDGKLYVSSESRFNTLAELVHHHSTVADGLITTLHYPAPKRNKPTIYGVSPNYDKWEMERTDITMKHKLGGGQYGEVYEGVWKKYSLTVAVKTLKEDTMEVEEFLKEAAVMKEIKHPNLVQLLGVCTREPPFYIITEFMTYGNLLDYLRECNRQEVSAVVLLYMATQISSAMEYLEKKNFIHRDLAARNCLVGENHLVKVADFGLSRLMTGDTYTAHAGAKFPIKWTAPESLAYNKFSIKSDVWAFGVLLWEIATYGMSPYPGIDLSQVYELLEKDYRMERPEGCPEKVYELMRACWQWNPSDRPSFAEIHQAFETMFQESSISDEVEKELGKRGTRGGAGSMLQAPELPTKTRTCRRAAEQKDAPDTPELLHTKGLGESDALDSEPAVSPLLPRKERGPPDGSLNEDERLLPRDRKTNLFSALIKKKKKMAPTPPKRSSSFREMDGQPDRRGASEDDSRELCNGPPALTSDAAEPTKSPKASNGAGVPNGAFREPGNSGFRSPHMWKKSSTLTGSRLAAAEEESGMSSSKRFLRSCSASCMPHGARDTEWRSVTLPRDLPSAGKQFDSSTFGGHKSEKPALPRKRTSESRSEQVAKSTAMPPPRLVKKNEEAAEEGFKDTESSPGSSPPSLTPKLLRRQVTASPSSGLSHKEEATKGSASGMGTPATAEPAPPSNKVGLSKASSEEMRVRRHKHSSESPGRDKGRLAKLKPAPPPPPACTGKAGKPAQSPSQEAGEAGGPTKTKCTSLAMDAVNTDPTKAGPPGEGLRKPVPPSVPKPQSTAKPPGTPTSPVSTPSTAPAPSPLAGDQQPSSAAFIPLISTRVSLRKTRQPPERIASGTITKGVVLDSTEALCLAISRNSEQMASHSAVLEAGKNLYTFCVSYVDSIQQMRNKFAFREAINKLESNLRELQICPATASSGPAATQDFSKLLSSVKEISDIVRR

[11] = biological target: Tyrosine-protein kinase ZAP-70 (Homo sapiens) (UniProt P43403); assay: Inhibition of human ZAP-70 at 1 uM assessed as residual enzyme activity
[12] = biological target: T3, Cyclin-dependent kinase 2 (Homo sapiens, UniProt P24941); assay: Inhibition of human CDK2/cyclin E at 1 uM assessed as residual enzyme activity
[13] = biological target: Fibroblast growth factor receptor 3 (Homo sapiens) (UniProt P22607); assay: Inhibition of human FGFR3 at 1 uM assessed as residual enzyme activity
[14] = biological target: Hepatocyte growth factor receptor (Homo sapiens) (UniProt P08581); assay: Inhibition of human Met at 1 uM assessed as residual enzyme activity
Sequence of Hepatocyte growth factor receptor (Homo sapiens) (P08581 whole entry): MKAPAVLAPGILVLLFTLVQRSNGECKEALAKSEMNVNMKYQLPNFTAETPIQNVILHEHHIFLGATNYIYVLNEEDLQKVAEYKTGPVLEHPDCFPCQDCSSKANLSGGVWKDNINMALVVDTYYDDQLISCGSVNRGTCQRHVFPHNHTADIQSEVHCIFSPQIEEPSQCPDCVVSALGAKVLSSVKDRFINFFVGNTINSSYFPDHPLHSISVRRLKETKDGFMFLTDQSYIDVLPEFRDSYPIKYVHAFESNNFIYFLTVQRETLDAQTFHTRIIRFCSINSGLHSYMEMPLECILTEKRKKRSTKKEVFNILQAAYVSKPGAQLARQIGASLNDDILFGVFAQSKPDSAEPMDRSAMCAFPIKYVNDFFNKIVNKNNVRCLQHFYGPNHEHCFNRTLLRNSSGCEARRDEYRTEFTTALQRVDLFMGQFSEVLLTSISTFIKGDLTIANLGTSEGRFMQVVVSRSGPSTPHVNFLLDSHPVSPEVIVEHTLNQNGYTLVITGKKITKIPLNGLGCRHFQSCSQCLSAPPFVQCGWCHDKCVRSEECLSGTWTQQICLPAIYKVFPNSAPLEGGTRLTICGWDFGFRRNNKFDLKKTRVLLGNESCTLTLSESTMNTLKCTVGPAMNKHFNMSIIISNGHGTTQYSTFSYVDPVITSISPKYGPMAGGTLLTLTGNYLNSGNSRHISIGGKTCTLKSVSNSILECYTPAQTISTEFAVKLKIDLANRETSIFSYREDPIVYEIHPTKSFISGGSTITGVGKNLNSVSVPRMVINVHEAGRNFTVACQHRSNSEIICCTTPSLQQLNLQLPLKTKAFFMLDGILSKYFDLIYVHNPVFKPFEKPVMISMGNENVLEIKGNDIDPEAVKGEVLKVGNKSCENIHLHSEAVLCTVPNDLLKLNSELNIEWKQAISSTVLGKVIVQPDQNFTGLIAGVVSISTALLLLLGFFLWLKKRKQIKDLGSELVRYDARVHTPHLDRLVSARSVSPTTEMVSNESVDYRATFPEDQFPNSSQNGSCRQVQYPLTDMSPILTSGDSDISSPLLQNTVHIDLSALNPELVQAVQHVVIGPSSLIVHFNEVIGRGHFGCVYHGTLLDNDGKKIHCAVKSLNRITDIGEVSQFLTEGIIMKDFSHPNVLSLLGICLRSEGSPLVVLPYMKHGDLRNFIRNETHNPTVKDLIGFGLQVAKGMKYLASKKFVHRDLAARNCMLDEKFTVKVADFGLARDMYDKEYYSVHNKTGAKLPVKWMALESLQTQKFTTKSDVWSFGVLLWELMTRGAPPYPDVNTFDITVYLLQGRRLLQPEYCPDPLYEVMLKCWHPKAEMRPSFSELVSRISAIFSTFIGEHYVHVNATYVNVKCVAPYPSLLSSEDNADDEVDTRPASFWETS

[15] = species on record: Homo sapiens; assay: Inhibition of human PKA at 1 uM assessed as residual enzyme activity
[16] = biological target: Proto-oncogene tyrosine-protein kinase receptor Ret (Homo sapiens) (UniProt P07949); assay: Inhibition of human Ret at 1 uM assessed as residual enzyme activity
[17] = biological target: Casein kinase II (Homo sapiens) (UniProt P67870+P68400+P19784); assay: Inhibition of human CK2 at 1 uM assessed as residual enzyme activity; assay type: protein-complex assay
[18] = biological target: Serine/threonine-protein kinase Chk1 (Homo sapiens) (UniProt O14757); assay: Inhibition of human CHK1 at 1 uM assessed as residual enzyme activity
[19] = biological target: RAC-alpha serine/threonine-protein kinase (Homo sapiens) (UniProt P31749); assay: Inhibition of human PKBalpha at 1 uM assessed as residual enzyme activity
Sequence of RAC-alpha serine/threonine-protein kinase (Homo sapiens) (P31749 whole entry): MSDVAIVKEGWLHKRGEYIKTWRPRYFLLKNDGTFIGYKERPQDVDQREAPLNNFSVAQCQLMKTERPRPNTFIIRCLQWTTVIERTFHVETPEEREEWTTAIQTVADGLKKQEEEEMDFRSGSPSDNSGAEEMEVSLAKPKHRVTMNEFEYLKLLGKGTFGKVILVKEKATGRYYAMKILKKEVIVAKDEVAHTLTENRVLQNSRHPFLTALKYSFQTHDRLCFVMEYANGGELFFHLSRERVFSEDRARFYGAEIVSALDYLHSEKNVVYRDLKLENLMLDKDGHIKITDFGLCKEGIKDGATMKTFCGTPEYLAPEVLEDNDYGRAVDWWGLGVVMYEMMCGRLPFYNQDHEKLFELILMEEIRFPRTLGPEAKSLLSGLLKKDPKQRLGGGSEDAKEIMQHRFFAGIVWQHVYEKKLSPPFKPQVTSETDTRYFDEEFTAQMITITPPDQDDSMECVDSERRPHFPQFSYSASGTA

[20] = biological target: Epidermal growth factor receptor (Homo sapiens) (UniProt P00533); assay: Inhibition of human EGFR at 1 uM assessed as residual enzyme activity
[21] = biological target: RAF proto-oncogene serine/threonine-protein kinase (Homo sapiens) (UniProt P04049); assay: Inhibition of human c-RAF at 1 uM assessed as residual enzyme activity
[22] = biological target: Insulin receptor (Homo sapiens) (UniProt P06213); assay: Inhibition of human insulin receptor at 1 uM assessed as residual enzyme activity
[23] = biological target: T3, Cyclin-dependent kinase 2; assay: Inhibition of CDK2/cyclin A
[24] = biological target: RAC-gamma serine/threonine-protein kinase (Homo sapiens) (UniProt Q9Y243); assay: Inhibition of human PKBgamma at 1 uM assessed as residual enzyme activity
[25] = biological target: Tyrosine-protein kinase receptor UFO (Homo sapiens) (UniProt P30530); assay: Inhibition of human Axl at 1 uM assessed as residual enzyme activity
[26] = biological target: Ribosomal protein S6 kinase beta-1 (Homo sapiens) (UniProt P23443); assay: Inhibition of human p70S6K at 1 uM assessed as residual enzyme activity
[27] = biological target: BDNF/NT-3 growth factors receptor (Homo sapiens) (UniProt Q16620); assay: Inhibition of human TrkB at 1 uM assessed as residual enzyme activity
Sequence of BDNF/NT-3 growth factors receptor (Homo sapiens) (Q16620 32-822 limits assumed): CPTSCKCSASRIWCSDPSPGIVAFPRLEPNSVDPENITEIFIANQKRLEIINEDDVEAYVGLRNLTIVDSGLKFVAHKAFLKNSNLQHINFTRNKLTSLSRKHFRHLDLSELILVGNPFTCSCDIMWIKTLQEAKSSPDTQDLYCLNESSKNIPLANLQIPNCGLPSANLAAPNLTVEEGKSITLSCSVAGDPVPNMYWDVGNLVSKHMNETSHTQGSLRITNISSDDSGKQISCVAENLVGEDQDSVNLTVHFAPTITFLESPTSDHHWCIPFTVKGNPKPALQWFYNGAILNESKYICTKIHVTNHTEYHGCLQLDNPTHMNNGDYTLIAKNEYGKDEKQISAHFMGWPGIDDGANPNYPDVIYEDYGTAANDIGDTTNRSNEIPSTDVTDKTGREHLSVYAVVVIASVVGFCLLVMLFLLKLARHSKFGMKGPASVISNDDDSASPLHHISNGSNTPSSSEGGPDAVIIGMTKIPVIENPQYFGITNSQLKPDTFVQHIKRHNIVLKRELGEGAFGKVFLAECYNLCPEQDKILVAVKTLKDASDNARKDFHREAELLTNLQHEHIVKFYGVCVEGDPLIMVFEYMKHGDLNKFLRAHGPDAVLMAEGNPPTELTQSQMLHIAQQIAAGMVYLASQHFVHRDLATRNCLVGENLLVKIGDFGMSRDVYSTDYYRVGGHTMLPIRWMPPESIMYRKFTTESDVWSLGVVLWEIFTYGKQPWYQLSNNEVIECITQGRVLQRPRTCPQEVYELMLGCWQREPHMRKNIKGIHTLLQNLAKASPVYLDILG

[28] = biological target: Tyrosine-protein kinase CSK (Homo sapiens) (UniProt P41240); assay: Inhibition of human CSK at 1 uM assessed as residual enzyme activity
[29] = biological target: Aurora kinase A (Homo sapiens) (UniProt O14965); assay: Inhibition of human Aurora A at 1 uM assessed as residual enzyme activity
[30] = biological target: Cyclin-dependent kinase 1/cyclin B1 (Homo sapiens) (UniProt P06493+P14635); assay: Inhibition of human CDK1/cyclin B at 1 uM assessed as residual enzyme activity
[31] = biological target: RAC-beta serine/threonine-protein kinase (Homo sapiens) (UniProt P31751); assay: Inhibition of human PKBbeta at 1 uM assessed as residual enzyme activity
[32] = biological target: Glycogen synthase kinase-3 beta (Homo sapiens) (UniProt P49841); assay: Inhibition of human GSK3-beta at 1 uM assessed as residual enzyme activity
[33] = biological target: Receptor-type tyrosine-protein kinase FLT3 (Homo sapiens) (UniProt P36888); assay: Inhibition of human Flt3 at 1 uM assessed as residual enzyme activity
[34] = biological target: Mitogen-activated protein kinase 8 (Homo sapiens) (UniProt P45983); assay: Inhibition of human JNK1alpha1 at 1 uM assessed as residual enzyme activity
[35] = biological target: Ephrin type-B receptor 2 (Homo sapiens) (UniProt P29323); assay: Inhibition of human EphB2 at 1 uM assessed as residual enzyme activity
[36] = biological target: Platelet-derived growth factor receptor beta (Homo sapiens) (UniProt P09619); assay: Inhibition of human PDGFRbeta at 1 uM assessed as residual enzyme activity
[37] = biological target: Dual specificity mitogen-activated protein kinase kinase 1 (Homo sapiens) (UniProt Q02750); assay: Inhibition of human MEK1 at 1 uM assessed as residual enzyme activity
Sequence of Dual specificity mitogen-activated protein kinase kinase 1 (Homo sapiens) (Q02750 whole entry): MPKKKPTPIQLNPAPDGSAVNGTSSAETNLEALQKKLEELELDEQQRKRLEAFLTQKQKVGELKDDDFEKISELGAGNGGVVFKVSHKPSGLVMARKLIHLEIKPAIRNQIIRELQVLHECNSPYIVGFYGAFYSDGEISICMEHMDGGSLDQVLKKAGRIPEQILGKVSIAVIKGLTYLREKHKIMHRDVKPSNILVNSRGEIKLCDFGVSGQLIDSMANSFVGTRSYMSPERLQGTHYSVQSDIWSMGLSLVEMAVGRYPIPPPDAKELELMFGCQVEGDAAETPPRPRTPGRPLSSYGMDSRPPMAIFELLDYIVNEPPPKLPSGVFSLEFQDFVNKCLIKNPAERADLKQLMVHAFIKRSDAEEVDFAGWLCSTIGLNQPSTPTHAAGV

[38] = biological target: Tyrosine-protein kinase Lck (Homo sapiens) (UniProt P06239); assay: Inhibition of human Lck at 1 uM assessed as residual enzyme activity

Which IC50 [1] does the source give for `Cc1ccc(NC(=O)c2ccc(Nc3nc(Nc4ccc(O)cc4)ncc3F)cc2)cc1` here?
Its IC50 is 180 nM.

How did the IC50 [1] turn out when `O=C(Nc1cccc(O)c1)c1ccc(Nc2nc(Nc3ccc(O)cc3)ncc2F)cc1` was run?
The IC50 was 19 nM.

With `Cc1nc(Nc2ccc(O)cc2)nc(Nc2ccc(O)cc2)c1C` as the compound, how does the IC50 [1] read?
The IC50 was over 17000 nM.

How did the IC50 [1] turn out when `CC(C)NC(=O)c1ccc(Nc2nc(Nc3ccc(O)cc3)ncc2F)cc1` was run?
The IC50 was 51 nM.

With `COc1ccccc1NC(=O)c1ccc(Nc2nc(Nc3ccc(O)cc3)ncc2F)cc1` as the compound, how does the IC50 [1] read?
The IC50 was 78 nM.

Which IC50 [1] does the source give for `Fc1ccc(Nc2ncc(F)c(Nc3ccc(F)cc3)n2)cc1` here?
Its IC50 is 200 nM.

How did the IC50 [1] turn out when `COc1cccc(Nc2nc(Nc3ccc(O)cc3)ncc2F)c1` was run?
The IC50 was 260 nM.

Which IC50 [1] does the source give for `O=C(Nc1ccc(Cl)cc1)c1ccc(Nc2nc(Nc3ccc(O)cc3)ncc2F)cc1` here?
The IC50 was 64 nM.

`O=C(Nc1ccccc1)c1ccc(Nc2nc(Nc3ccc(O)cc3)ncc2F)cc1` was tested. Which IC50 [1] did it give?
The IC50 was 19 nM.

How did the IC50 [2] turn out when `O=C(O)c1ccc(Nc2ncc3c(n2)-c2ccc(Cl)cc2C(c2c(F)cccc2F)=NC3)cc1` [MLN-8054] was run?
The IC50 was 100 nM.

And the IC50 [3]?
The IC50 was 150 nM.

`Cc1ccccc1Nc1nc(Nc2ccc(O)cc2)ncc1F` was tested. Which IC50 [1] did it give?
The IC50 was 67 nM.

With `COc1ccc(NC(=O)c2ccc(Nc3nc(Nc4ccc(O)cc4)ncc3F)cc2)cc1` as the compound, how does the IC50 [1] read?
Its IC50 is 14 nM.

With `O=C(Nc1ccc(Nc2nc(Nc3ccc(O)cc3)ncc2F)cc1)c1ccccc1Cl` as the compound, how does the IC50 [2] read?
The IC50 was 850 nM.

What about the IC50 [3] of the same compound?
Its IC50 is 7200 nM.

And the IC50 [4]?
The IC50 was over 30000 nM.

What about the IC50 [5] of the same compound?
Its IC50 is over 12000 nM.

And the IC50 [6]?
Its IC50 is 1400 nM.

For `Cc1cccc(NC(=O)c2ccc(Nc3nc(Nc4ccc(O)cc4)ncc3F)cc2)c1`, which IC50 [1] is on record?
The IC50 was 50 nM.

How did the IC50 [1] turn out when `Cc1ccc(Nc2nc(Nc3ccc(O)cc3)ncc2F)cc1` was run?
The IC50 was 75 nM.

For `O=C(Nc1cccc(F)c1)c1ccc(Nc2nc(Nc3ccc(O)cc3)ncc2F)cc1`, which IC50 [1] is on record?
The IC50 was 59 nM.

How did the IC50 [1] turn out when `COc1ccccc1Nc1nc(Nc2ccc(O)cc2)ncc1F` was run?
The IC50 was 20 nM.

For `O=C(Nc1cccc(Cl)c1)c1ccc(Nc2nc(Nc3ccc(O)cc3)ncc2F)cc1`, which IC50 [1] is on record?
Its IC50 is 140 nM.

`COc1cccc(NC(=O)c2ccc(Nc3nc(Nc4ccc(O)cc4)ncc3F)cc2)c1` was tested. Which IC50 [1] did it give?
Its IC50 is 36 nM.

Which IC50 [2] does the source give for `O=C(NC1CC1)c1ccc(Nc2nc(Nc3ccc(O)cc3)ncc2F)cc1` here?
The IC50 was 2000 nM.

What about the IC50 [3] of the same compound?
The IC50 was 27000 nM.

And the IC50 [4]?
The IC50 was over 30000 nM.

What about the IC50 [5] of the same compound?
Its IC50 is over 25000 nM.

What about the IC50 [1] of the same compound?
Its IC50 is 54 nM.

What about the IC50 [6] of the same compound?
The IC50 was 3800 nM.

Which IC50 [1] does the source give for `CN(C)C(=O)c1ccc(Nc2nc(Nc3ccc(O)cc3)ncc2F)cc1` here?
The IC50 was 640 nM.

Which results are given for `O=C(Nc1ccccc1Cl)c1ccc(Nc2nc(Nc3ccc(O)cc3)ncc2F)cc1`?
Activity [7]: 57%; Activity [8]: 66%; IC50 [9]: 5000 nM; Activity [10]: 76%; IC50 [2]: 870 nM; Activity [11]: 100%; Activity [12]: 44%; Activity [13]: 40%; Activity [14]: 57%; Activity [15]: 87%; Activity [16]: 7%; IC50 [3]: 17000 nM; Activity [17]: 88%; Activity [18]: 82%; Activity [19]: 96%; Activity [20]: 54%; Activity [21]: 64%; Activity [22]: 102%; IC50 [23]: 3200 nM; Activity [24]: 91%; Activity [25]: 54%; Activity [26]: 25%; Activity [27]: 76%; Activity [28]: 100%; Activity [29]: 1%; IC50 [4]: > 30000 nM; Activity [30]: 60%; IC50 [5]: > 25000 nM; IC50 [1]: 10 nM; Activity [31]: 103%; Activity [32]: 90%; Activity [33]: 6%; Activity [34]: 31%; Activity [35]: 104%; IC50 [6]: 1900 nM; Activity [36]: 111%; Activity [37]: 103%; Activity [38]: 42%

Which IC50 [1] does the source give for `O=C(Nc1ccccc1F)c1ccc(Nc2nc(Nc3ccc(O)cc3)ncc2F)cc1` here?
Its IC50 is 9 nM.
